Data: ChEMBL document CHEMBL5523690, “Synergistic effect of tryptamine-urea derivatives to overcome the chromosomally-mediated colistin resistance in Klebsiella pneumoniae” (Bioorg Med Chem, 2024)

Tests used:
Escherichia coli [1] = assay: Antibacterial activity against Escherichia coli ATCC25922 assessed as inhibition of visible bacterial growth measured after 20 hrs under aerobic condition by two fold serial dilution assay; format: functional
Outline: (§1)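 Broth microdilution following EUCAST. Compound was tested at final well concentrations of 0.25–128 µg/mL against 5.10^5 CFU/mL inoculum, incubated 20 h at 37 °C aerobically. MIC was taken as the lowest concentration with no visible growth. There were three independent experiments per strain.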

Klebsiella pneumoniae [2] = assay: Antibacterial activity against Klebsiella pneumoniae ATCC700603 assessed as inhibition of visible bacterial growth measured after 20 hrs under aerobic condition by two fold serial dilution assay; format: functional; outline: as §1
Pseudomonas aeruginosa [3] = assay: Antibacterial activity against Pseudomonas aeruginosa ATCC27853 assessed as inhibition of visible bacterial growth measured after 20 hrs under aerobic condition by two fold serial dilution assay; format: functional; outline: as §1
Escherichia coli [4] = assay: Antibacterial activity against colistin resistant Escherichia coli NTCC 13846 harboring mcr-1 gene assessed as inhibition of visible bacterial growth measured after 20 hrs under aerobic condition by two fold serial dilution assay; format: functional
Escherichia coli [5] = assay: Antibacterial activity against colistin resistant Escherichia coli A50 harboring mcr-1 gene assessed as inhibition of visible bacterial growth measured after 20 hrs under aerobic condition by two fold serial dilution assay; format: functional
Klebsiella pneumoniae [6] = assay: Antibacterial activity against chromosomally-mediated resistant Klebsiella pneumoniae BA03057 assessed as inhibition of visible bacterial growth measured after 20 hrs under aerobic condition by two fold serial dilution assay; format: functional
Pseudomonas aeruginosa [7] = assay: Antibacterial activity against chromosomally-mediated colistin resistant Pseudomonas aeruginosa 15080 assessed as inhibition of visible bacterial growth measured after 20 hrs under aerobic condition by two fold serial dilution assay; format: functional
Pseudomonas aeruginosa [8] = assay: Antibacterial activity against chromosomally-mediated colistin resistant Pseudomonas aeruginosa 10039 assessed as inhibition of visible bacterial growth measured after 20 hrs under aerobic condition by two fold serial dilution assay; format: functional
Pseudomonas aeruginosa [9] = assay: Antibacterial activity against chromosomally-mediated colistin resistant Pseudomonas aeruginosa 1002 assessed as inhibition of visible bacterial growth measured after 20 hrs under aerobic condition by two fold serial dilution assay; format: functional
Erythrocyte [10] = assay: Hemolytic activity in sheep RBC assessed as RBC deformation at 25 uM measured after 1 hr in presence of colistin by fluorescence microscopic analysis; format: toxicity, cell-based, Ovis aries
Outline: (§2)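 PBS-washed sheep erythrocytes were exposed to compound in PBS at 25–800 µM, or 25 µM plus colistin 1 µg/mL. Each reaction held 5% (v/v) RBCs and 5% (v/v) DMSO, incubated 1 h at 37 °C with 100 rpm agitation, then centrifuged at 1000 g, 4 °C. Cell shape was examined by optical microscopy. Triplicates.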

[11] = Hemolytic activity in sheep RBC assessed as survival rate at 25 uM measured after 1 hr in presence of colistin by fluorescence microscopic analysis relative to control; format: toxicity, cell-based, Ovis aries, Erythrocyte; details: sheep red blood cells (erythrocytes), read-out: Survival
Outline: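 Washed sheep erythrocytes in PBS, 5% (v/v) final with 5% (v/v) DMSO, given 25 µM agent plus colistin 1 µg/mL; 1 h at 37 °C, shaking 100 rpm; Triton X-100 0.5% positive and PBS negative controls; cells spun off at 1000 g, 4 °C; absorbance (750–600 nm) read as % RBC survival; triplicate; shape checked by optical microscopy.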

Klebsiella pneumoniae [12] = assay: Synergistic antibacterial activity against Klebsiella pneumoniae BA03057 assessed as fractional inhibitory concentration index incubated for 24 hrs under aerobic condition in presence of colistin by checkerboard assay; format: functional
Outline: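 Checkerboard against KP BA03057 at 5.10^5 CFU/mL. Colistin was two-fold diluted 0–64 µg/mL across compound two-fold diluted 0–100 µM. Plates were incubated 24 h at 37 °C aerobically and absorbance read at 600 nm. FICI = MIC(compound, combined)/MIC(compound alone) + MIC(colistin, combined)/MIC(colistin alone), with synergy at FICI < 0.5. Plates were run in duplicate.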

Escherichia coli [13] = assay: Colistin adjuvant activity against colistin-resistant Escherichia coli A50 assessed as antibacterial effect by measuring colistin MIC incubated for 24 hrs under aerobic condition by two fold serial dilution method; format: functional
Klebsiella pneumoniae [14] = assay: Colistin adjuvant activity against colistin-resistant Klebsiella pneumoniae BA03057 assessed as antibacterial effect by measuring colistin MIC incubated for 24 hrs under aerobic condition by two fold serial dilution method; format: functional
Escherichia coli [15] = assay: Colistin adjuvant activity against colistin-resistant Escherichia coli A50 assessed as colistin MIC by measuring potentiation fold incubated for 24 hrs under aerobic condition by two fold serial dilution method relative to colistin alone; format: functional
Erythrocyte [16] = assay: Hemolytic activity in sheep RBC assessed as hemolysis at 25 uM measured after 1 hr by fluorescence microscopic analysis; format: toxicity, cell-based, Ovis aries
Outline: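 Sheep erythrocytes, PBS-washed, were treated at 5% (v/v) with compound (25–800 µM) in 5% (v/v) DMSO for 1 h at 37 °C, shaking at 100 rpm. Controls were 0.5% Triton X-100 (positive) and PBS (negative). After centrifugation at 1000 g, 4 °C, hemolysis was assessed visually and by absorbance (750–600 nm) as percent RBC survival. Triplicate.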

Erythrocyte [17] = assay: Hemolytic activity in sheep RBC assessed as hemolysis at 1600 uM measured after 1 hr by fluorescence microscopic analysis; format: toxicity, cell-based, Ovis aries
Erythrocyte [18] = assay: Hemolytic activity in sheep RBC assessed as RBC deformation at 800 uM measured after 1 hr by fluorescence microscopic analysis; format: toxicity, cell-based, Ovis aries; outline: as §2

In the case of `O=C(NCCc1c[nH]c2ccccc12)Nc1cccc(F)c1`, the MIC (Escherichia coli [1]) is reported as > 128 µg/mL, the MIC (Klebsiella pneumoniae [2]) is reported as > 128 µg/mL and the MIC (Pseudomonas aeruginosa [3]) is reported as > 128 µg/mL. The MIC (Escherichia coli [4]) was > 128 µg/mL, the MIC (Escherichia coli [5]) was > 128 µg/mL and the MIC (Klebsiella pneumoniae [6]) was > 128 µg/mL. The MIC (Pseudomonas aeruginosa [7]) was > 128 µg/mL, the MIC (Pseudomonas aeruginosa [8]) was > 128 µg/mL and the MIC (Pseudomonas aeruginosa [9]) was > 128 µg/mL. For the same compound, the Activity (Erythrocyte [10]) was “Non-Toxic”, the viability at 1 h, 25 µM [11] was 96% and the “fractional inhibitory concentration index (FICI)” value (Klebsiella pneumoniae [12]) was 0.073. The MIC (Escherichia coli [13]) was 4 µg/mL, the MIC (Klebsiella pneumoniae [14]) was 1 µg/mL and the “fold change (FC)” value (Escherichia coli [15]) was 0.5. The Activity (Erythrocyte [16]) was “Non-Toxic”, the Activity (Erythrocyte [17]) was “Non-Toxic” and the Activity (Erythrocyte [18]) was “Non-Toxic”.
